High-throughput results deposited in PubChem by several laboratories.
Shown are actives, neighbours in structure and some others; about 0.89% of the full set was active somewhere.
V-ATPase pH – yeast V-ATPase proton transport regulation by pHLuorin. AID 504577. S. cerevisiae, pHLuorin cytosolic pH fluorescence. response, % at 10 µM. 350,000 tested, 0.37% active; in the data active = response mostly above about 7.3%, no sharp cut-off; inactive = mostly below about 5.4%; note: actives read high
Arrestin-AP2 inh – blocks beta-arrestin peptide binding to AP2 adaptin; FITC-arrestin peptide / GST-AP2 beads, flow cytometry; AP2 beta2 appendage carries R879A mutation; inhibition, % at 10 µM; 340,000 tested, 0.31% active; AID 504490;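 active = inhibition above a set limit, near 3 SD of compounds lacking own fluorescence, cut at about 54% in these data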;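 note: plate controls were DMSO wells for no effect and 5 µM unlabelled arrestin peptide for full effect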
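Material – GST-tagged AP2 beta2-adaptin appendage (R879A) on 4 µm glutathione beads · Probe or stimulus – fluorescein-tagged arrestin peptide at 50 nM final · Timing – 12 min plus 1 h, RT · Detection – bead flow cytometry, FITC channel · Read-out basis – inhibition as reduced fluorescein signal on beads, percent · Medium – PBS plus Tween 20 (0.05%) and BSA (0.1%)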
NTR1 ag – activates human neurotensin receptor 1; AID 493036; 330,000 tested, 0.17% active; activation, % at 20 µM; NTR1-U2OS beta-arrestin-GFP spot imaging, agonist mode; P30989;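 active = activation at or above 40% of the spot to cytoplasm intensity ratio, with at least 20 cells analyzed; inconclusive = wells under 20 cells, flagged as cytotoxic or low count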;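 note: 0% = DMSO without peptide and 100% = 100 nM NTR1 peptide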
Target sequence (P30989 whole entry, looked up): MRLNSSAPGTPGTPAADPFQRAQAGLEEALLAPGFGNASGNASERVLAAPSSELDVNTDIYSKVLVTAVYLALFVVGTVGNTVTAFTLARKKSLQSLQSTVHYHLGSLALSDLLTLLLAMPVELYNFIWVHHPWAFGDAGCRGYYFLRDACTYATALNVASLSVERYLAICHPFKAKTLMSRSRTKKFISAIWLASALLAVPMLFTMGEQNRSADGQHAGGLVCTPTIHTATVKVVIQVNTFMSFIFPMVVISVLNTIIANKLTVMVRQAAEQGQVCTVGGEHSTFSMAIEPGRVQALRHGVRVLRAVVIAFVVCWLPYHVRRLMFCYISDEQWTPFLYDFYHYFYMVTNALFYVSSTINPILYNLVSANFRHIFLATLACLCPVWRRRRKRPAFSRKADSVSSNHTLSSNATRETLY
Xi reactivation – X-chromosome reactivation activator; activation, % at 7.58 µM; XiGFP mouse fibroblasts, % GFP-positive cells imaging, 3 d; cells co-treated with 5-aza-dC sensitizer; scaled so ellipticine positive control = 100%; AID 743238; 360,000 tested, 0.055% active;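 active = mean normalized replicate activation at least 10% and every replicate at or above 10%; inconclusive = only one of the two criteria met; inactive = mean below 10% and not all replicates reach 10%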;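 note: 0% = median of on-plate neutral control wells and 100% = ellipticine 6 µM median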
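Material: SV40-immortalized XiGFP fibroblast cells, line 68-5-11 | Buffer or medium: DMEM containing 5-aza-dC | Dosing: One concentration, pinned | Times: 3 d treatment, 15 min room-temperature fixation | Controls: Ellipticine 6 µM positive control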
T cell HTS – T cell immune modulation candidate; AID 2052; 2C CD8+ T cell-vesicle binding, flow cytometry; stronger effect = lower value; 330,000 tested, 0.068% active; response (vesicle binding), % at 7 µM;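 active = response, share of CD8 T cells binding vesicles, and their 90th percentile fluorescence all below set limits, cut at about 80% in these data, passing the limit was not always enough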;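 note: values below 100% mean blocked vesicle binding to the CD8+ T cells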
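Assay system – 2C mouse CD8+ T cells · Also added – QL9-loaded Drosophila micro-vesicles · Timing – Cell–vesicle co-incubation 1.5 h at 37 °C, staining 20 min on ice · Signal – flow cytometry of vesicle-bound cells · Measure – percent CD8+ FL2 mean versus row control · Controls – Peptide-free naked vesicles (low) and QL9 vesicles with 0.7% DMSO vehicle (high)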
MIN6 prolif – MIN6 beta-cell proliferation induction; proliferation, % at 10 µM; MIN6 cells proliferation, ATPlite luminescence, 48 h; cells starved in 0.2% serum; 100% = growth in 10% serum; 330,000 tested, 0.29% active;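 active = compounds whose signal lies at least 3.5 SD above the mean of all wells on their plate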;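 note: 0% = DMSO-treated cells in low-serum medium and 100% = 10% serum control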
NTR1 ag confirm – NTR1 (human) agonism, confirmed. activation, % at 20 µM. NTR1-U2OS beta-arrestin-GFP translocation imaging. 480 tested, 38% active. shares compounds with NTR1 ag. AID 504550;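 active = mean activation at 20 µM of at least 40%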;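 note: 0% = DMSO without peptide and 100% = 100 nM NTR1 peptide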
Active calls of the source: *; ? = inconclusive; . = no result given.

SMILES	V-ATPase pH	Arrestin-AP2 inh	NTR1 ag	Xi reactivation	T cell HTS	MIN6 prolif	NTR1 ag confirm
CCn1c(SCC(=O)NC2=NCCS2)nnc1C(C)NC(=O)c1ccc(Cl)cc1 (centres undefined)	-1.0	23.2	41.9*	0.6	310.7	1.4	-0.6
COc1ccc(C(=O)N2C[C@H]3[C@@H](c4ccccc42)[C@H](CO)N3Cc2ccc3c(c2)OCO3)cc1	.	.	.	0.1	.	.	.
O=C(C[C@H]1CC[C@H]2[C@@H](COC[C@H](O)CN2C(=O)Cc2ccccc2)O1)NC1CCC1	.	.	.	0.1	.	.	.
Cc1ccc(S(=O)(=O)Oc2ccc3c(c2)O/C(=C\c2cccnc2)C3=O)cc1	0.6	-5.1	43.2*	.	203.1	-5.6	32.9
Cc1ccc(NC(=O)C(=O)NCC2CCCN2S(=O)(=O)c2cccs2)c(C)c1 (centres undefined)	-5.2	12.3	-0.7	0.2	240.3	4.2	.
O=Cc1ccc(Sc2nnc(-c3ccccc3)o2)c([N+](=O)[O-])c1	0.3	-12.7	?	.	414.1	-5.5	7.6
CC(C)CN(C(=O)c1cccc(F)c1)c1c(N)n(CC(C)C)c(=O)[nH]c1=O	-3.6	9.2	42.4*	-0.1	393.3	-2.8	-1.0
COc1ccc(/C=C2/SC(=S)N(Cc3ccccc3)C2=O)cc1O	-3.1	40.7	44.4*	0.8	85.4	-6.6	4.5
Fc1cnc(N/N=C/c2ccc(-c3ccc(Br)cc3)o2)nc1N1CCOCC1	3.0	0.4	40.9*	-0.1	779.2	-4.1	24.3
O=C(NCCc1c[nH]c2ccccc12)OCCCCOC(=O)NCCc1c[nH]c2ccccc12	3.2	-3.3	66.9*	0.1	607.1	-5.8	17.3
CCCCn1c(N)c(-c2nc3ccccc3s2)c2c([N+](=O)[O-])nn(CC)c(=O)c21	1.8	8.2	19.2	.	425.6	-6.0	.
O=C(Cc1cccs1)Nc1nc(-c2ccc(F)c(F)c2)cs1	0.6	-8.8	51.7*	0.0	211.4	-1.6	-2.2
O=S(=O)(N[C@H]1CC[C@H](CCn2cc(-c3cccc(F)c3)nn2)O[C@H]1CO)c1ccc(Cl)cc1	.	.	.	0.2	.	.	.
COC(=O)C1=C(C)N(Cc2ccc(C(F)(F)F)cc2)C(=NCc2ccc(C(F)(F)F)cc2)NC1c1cccc(C(F)(F)F)c1 (centres undefined)	.	.	.	-0.1	.	.	.
COC(=O)CSc1nc(N)c2c3c(sc2n1)C(c1ccccc1)SC(c1ccccc1)C3 (centres undefined)	2.1	-1.7	49.9*	.	231.1	-5.3	32.2
CC(CCc1ccccc1)NC(=O)COC(=O)c1ccc(S(C)(=O)=O)c([N+](=O)[O-])c1 (centres undefined)	-0.3	13.7	42.3*	0.1	338.6	-6.9	78.7*
COc1ccc(O)c(/C=C2/SC(=S)N(Cc3ccccc3)C2=O)c1	0.2	1.2	-3.2	0.0	194.9	-7.0	.
N=c1c(-c2nc3ccccc3[nH]2)cc(C(=O)c2cccs2)nn1-c1ccccc1	3.1	8.3	51.7*	.	166.2	-5.9	-1.3
COc1ccc(CC(=O)NC2=NCCS2)cc1	1.3	-7.4	-3.5	.	354.0	-1.2	.
CCCN(C)C[C@@H]1OCCCC[C@@H](C)Oc2ccc(NS(=O)(=O)c3ccc(F)cc3)cc2C(=O)N([C@@H](C)CO)C[C@@H]1C	.	.	.	0.0	.	.	.
COc1ccc(NC(=O)Nc2ccc3c(c2)[C@@H]2C[C@@H](CC(=O)NCc4ccccn4)O[C@@H](CO)[C@@H]2O3)cc1	.	.	.	0.1	.	.	.
O=C(N/N=C/c1cn(-c2ccccc2)nc1-c1cc2ccccc2o1)c1cccnc1	1.4	23.4	40.1*	0.2	152.4	-6.2	62.3*
CC(C)CN(C(=O)c1cccc([N+](=O)[O-])c1)c1c(N)n(CC(C)C)c(=O)[nH]c1=O	1.9	-0.3	-0.9	-0.1	216.3	-1.2	.
Cc1ccc(/C=C2\C(=O)ON=C2c2ccccc2)o1	-0.4	11.3	1.0	0.0	262.3	-2.0	.
C[C@H](CO)N1C[C@H](C)[C@@H](CN(C)C)Oc2c(NC(=O)Cc3cn(C)c4ccccc34)cccc2C1=O	.	.	.	0.1	.	.	.
SMILES	V-ATPase pH	Arrestin-AP2 inh	NTR1 ag	Xi reactivation	T cell HTS	MIN6 prolif	NTR1 ag confirm
Cc1ccc(-c2csc(-c3c[nH]c4ccccc34)n2)c(C)c1	1.6	-0.6	45.5*	.	398.0	-3.6	4.0
c1ccc(-c2nnc3ccc(N4CCCC4)nn23)cc1	-0.7	0.1	2.5	0.0	287.6	4.6	.
O=C(CCCc1c[nH]c2ccccc12)NCCc1c[nH]c2ccccc12	-1.2	27.5	2.2	0.0	196.5	0.7	.
COc1ccc(S(=O)(=O)NCC2CCCN(Cc3cccnc3)C2)cc1 (centres undefined)	-1.0	27.2	-1.1	0.5	218.4	0.0	.
C[C@@H]1CN([C@@H](C)CO)C(=O)c2cc(NS(=O)(=O)c3cccs3)ccc2O[C@@H](C)CCCCO[C@@H]1CN(C)Cc1ccc(C(F)(F)F)cc1	.	.	.	0.3	.	.	.
CCOc1cccc(-c2nn(-c3ccccc3)cc2/C=C(/C#N)C(=O)NCCCn2ccnc2)c1	1.0	-17.5	44.5*	0.0	197.0	-4.7	27.2
Cc1ccc(C2=CC(c3ccc(C)cc3)n3ncnc3N2)cc1 (centres undefined)	6.6	7.1	0.9	0.3	141.5	2.1	.
COC(=O)C1=C(C)N(Cc2ccccc2)C(=NCc2ccccc2)N[C@H]1c1cccc(C(F)(F)F)c1	4.0	-8.5	43.7*	.	338.1	-5.8	75.2*
COc1cc(/C=C2\C(=O)ON=C2c2ccc(Cl)cc2)ccc1O	1.4	8.6	48.6*	0.0	98.5	-4.3	80.8*
CN(Cc1ccccn1)C(=O)C1CCC(=O)N(Cc2cccc(F)c2)C1 (centres undefined)	-0.6	-8.1	-0.5	0.0	265.4	-1.6	.
COc1cc(C(=O)N/N=C/c2ccc(OC(=O)c3cccc(C)c3)cc2)ccc1O	2.5	1.1	51.6*	0.4	352.6	-6.4	15.4
C[C@H](CO)N1C[C@H](C)[C@H](CN(C)Cc2ccc(C(F)(F)F)cc2)Oc2ccc(NC(=O)Cn3cnnn3)cc2C1=O	.	.	.	-0.4	.	.	.
C[C@@H](NC(=O)C[C@H]1C[C@H]2c3cc(NS(C)(=O)=O)ccc3O[C@H]2[C@@H](CO)O1)c1ccccc1	.	.	.	0.0	.	.	.
CO[C@@H]1CN(C)C(=O)c2cc(NS(C)(=O)=O)ccc2OC[C@@H](C)N(Cc2cccnc2)C[C@H]1C	.	.	.	0.0	.	.	.
C[C@H](CO)N1C[C@H](C)[C@@H](CN(C)C(=O)Nc2cccc3ccccc23)Oc2ccc(NC(=O)Nc3ccc4c(c3)OCO4)cc2CC1=O	.	.	.	-1.0	.	.	.
CCCC(=O)Nc1ccc2c(c1)OC[C@@H](C)N(Cc1cncnc1)C[C@H](C)[C@H](OC)CN(C)C2=O	.	.	.	0.1	.	.	.
CCn1c(SCc2ccc(Cl)cc2Cl)nc2nc3c(cc2c1=O)CCCC3	2.3	-1.0	43.9*	.	345.4	-6.0	30.8
Clc1ccc(C2=Nn3c(nnc3-c3cc(-c4ccccc4)n[nH]3)SC2)cc1	1.1	-3.7	46.6*	.	375.9	-6.4	48.1*
